# Test results reported in the array DNA melting data of Ke et al. (doi:10.1101/2024.01.08.574731).
# Experiments:
# [1] = melting temperature; fluorescence melt of hairpins on a sequencing array, two-state fit, raised by 9.35 °C to match UV melts; conditions: sodium 0.088 M
# Method in brief: (§1)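 Bootstrapped two-state fits yielded melting temperature and folding enthalpy for library hairpins. Cy3 fluorescence, with annealed Cy3 and quencher oligos, was imaged on a sequenced MiSeq flow cell in 50 mM Na-HEPES pH 8.0, 25 mM NaCl in 2.5 °C steps up to 60 °C, and normalised to pre-quench Cy3 and to control constructs. Four replicates were combined by inverse variance, and fitted temperatures were raised by 9.35 °C to match UV melts.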
# [2] = folding enthalpy; higher = less favourable; fluorescence melt of hairpins on a sequencing array, two-state fit; conditions: sodium 0.088 M
# Method in brief: as §1
Sequence,Tm [1],folding enthalpy [2]
GCTTTCGAAAGAATTAGC ((((((....)))..))),30.5 °C,-15.1 kcal/mol
GTGACACCGAAAGGTCAC (((..(((....)))))),47.8 °C,-25 kcal/mol
GCGGTACGAAAGTAACGC (((.(((....))).))),67.7 °C,-38.8 kcal/mol
GTTAATCGAAAGATAAAC (((.(((....))).))),31.6 °C,-20.7 kcal/mol
GATTGAGAAATCAATC ((((((....)))))),45.5 °C,-25.9 kcal/mol
GCTAGATCGAAAGATAGC (((..(((....)))))),36.4 °C,-19.4 kcal/mol
CTGATGAAAATCAG (((((....))))),43.4 °C,-22 kcal/mol
GATAGTGGAAACACTATC (((((((....))))))),54.5 °C,-47.2 kcal/mol
GCTGCGCGAAAGCCCCGC ((.(.((....)).).)),31.8 °C,-9.96 kcal/mol
GATCAAGGAATTGATC ((((((....)))))),47.6 °C,-31.8 kcal/mol
GATTTGCGAAAGCAATC (((.(((....)))))),40.3 °C,-12.6 kcal/mol
GATCCTGCCTAGGATC ((((((....)))))),54.7 °C,-43.7 kcal/mol
GACCTCCGAAAGGACGTC (((.(((....))).))),42 °C,-27.3 kcal/mol
GGATAGGGAAACCTATCC (((((((....))))))),56.8 °C,-47.9 kcal/mol
GATCGCCGAAAGGCCATC (((.(((....))).))),38.6 °C,-14.5 kcal/mol
GCGTTATAACGC ((((....)))),55.5 °C,-30.4 kcal/mol
GGACTGCCGAAAGGCTCC (((..(((....)))))),34.7 °C,-10.2 kcal/mol
GTCACGCGAAAGCGAGAC (((.(((....))).))),60.1 °C,-17.5 kcal/mol
GCAAAGCGAAAGCTGCGC ((..(((....)))..)),64.3 °C,-28.5 kcal/mol
GATCGCCAGGCGATC ((((((...)))))),67.1 °C,-35.1 kcal/mol
GAATAGGCGAAAGCCTTC (((..(((....)))))),29.1 °C,-8.6 kcal/mol
GTACCAGAAATGGTAC ((((((....)))))),53.2 °C,-33.1 kcal/mol
GATCCAAGCTTGGATC ((((((....)))))),54.8 °C,-54.6 kcal/mol
GCAACAGGAAACTGTTAC (.(((((....))))).),34 °C,-16.7 kcal/mol

Sequence,Tm [1],folding enthalpy [2]
GCAACGCGAAAGCTATGC (((..((....))..))),36.8 °C,-11.6 kcal/mol
GAGAGCGAAAGCTGCTC ((((((....))).))),47 °C,-14 kcal/mol
GGGTGCGGAAACGTGCCC (((..((....))..))),57.3 °C,-39.8 kcal/mol
GCTACGCGAAAGCATAGC ((((.((....)).)))),53.9 °C,-28 kcal/mol
AAGGTGAAAACCTT (((((....))))),43.2 °C,-17.5 kcal/mol
GATCCTAACTAGGATC ((((((....)))))),53.3 °C,-36.2 kcal/mol
GGTCGCTCGAAAGAGACC (((..(((....)))))),49.1 °C,-20.6 kcal/mol
GACACCGAAAGGTCGGTC ((((((....)))..))),35 °C,-16.7 kcal/mol
GTTGACCGAAAGGTAAAC (((.(((....))).))),48.7 °C,-30.7 kcal/mol
GATCATATGCATGATC ((((((....)))))),48.2 °C,-40.4 kcal/mol
GTAGCCCCGAAAGGGTAC (((..(((....)))))),39.1 °C,-13.1 kcal/mol
GCGGGGGGAAACCCCCAC (.(((((....))))).),46 °C,-11.2 kcal/mol
GTGAGGGGAAACCCTTAC ((.((((....)))).)),44.5 °C,-26.7 kcal/mol
GGTTGAGGAAACTCAACC (((((((....))))))),60.7 °C,-40.1 kcal/mol
GCGATGAATCGC ((((....)))),52.4 °C,-26.2 kcal/mol
GGTTAGGGAAACCTGACC (((.(((....))).))),48 °C,-33 kcal/mol
GGATTGGGAAACCAATCC (((((((....))))))),60.2 °C,-48.6 kcal/mol
GCGTGCGGAAACGTGCGC (((..((....))..))),59.6 °C,-25.6 kcal/mol
GGTGGGGCGAAAGCCACC (((..(((....)))))),54.5 °C,-12.3 kcal/mol
GATCTGTTTTCAGATC ((((((....)))))),51.4 °C,-49.9 kcal/mol
GATCGACACCTCGATC ((((((....)))))),52.5 °C,-44.7 kcal/mol
GCAATCCGAAAGGACTGC (((.(((....))).))),49.8 °C,-17.6 kcal/mol
GCCGTGCGAAAGCTTGGC (((..((....))..))),59.6 °C,-28.5 kcal/mol
GCAATGCGAAAGCACGGC ((..(((....)))..)),36.3 °C,-19.9 kcal/mol

Sequence,Tm [1],folding enthalpy [2]
GTATGCGAAAGCAATTAC ((((((....)))..))),28.2 °C,-10.7 kcal/mol
GTGCGATCGAAAGATCAC (((..(((....)))))),44.4 °C,-18.2 kcal/mol
GCCCTCGGAAACAAGGGC (((((.(....).))))),49.6 °C,-35.8 kcal/mol
GCAGCGCGAAAGCTCGGC ((.(.((....)).).)),42.9 °C,-20.9 kcal/mol
GATCAACTGGTTGATC ((((((....)))))),55.2 °C,-39.8 kcal/mol
GATTGCGAAAGCACAATC ((((((....)))..))),32.7 °C,-10.8 kcal/mol
GCCTTGCGAAAGCAATGC ((.((((....)))).)),56.9 °C,-17.4 kcal/mol
GATGACCCGAAAGGGATC (((..(((....)))))),33.2 °C,-11.7 kcal/mol
GACACCGAAAGGTCTGTC ((((((....)))..))),35.2 °C,-16.6 kcal/mol
GATCGGGGCTCCGATC ((((((....)))))),59.4 °C,-34.5 kcal/mol
GCGGAAGCGAAAGCTCGC (((..(((....)))))),52.1 °C,-31.5 kcal/mol
GCACTCGGAAACGAACGC ((..(((....)))..)),27.8 °C,-13.9 kcal/mol
GGATTCGGAAACGGATCC ((((.((....)).)))),53 °C,-39.2 kcal/mol
GGAGCAGGAAACTGCCCC ((.((((....)))).)),49.7 °C,-17.4 kcal/mol
GTGGTCCGAAAGGATCAC (((.(((....))).))),60.4 °C,-41.1 kcal/mol
GATCCTTGTAAGGATC ((((((....)))))),55.6 °C,-42.3 kcal/mol
GTTACTGGAAACAGCAAC (((.(((....))).))),36 °C,-28 kcal/mol
GTGATCGAAAGATGACAC ((((((....)))..))),33.4 °C,-16.2 kcal/mol
GCATAGAAATATGC (((((....))))),43.3 °C,-21.9 kcal/mol
GATGCGGAAACGCATC ((((((....)))))),68.2 °C,-31.3 kcal/mol
GATCTTCGCAAAGATC ((((((....)))))),45.5 °C,-28.3 kcal/mol
CGCTGTCGGAAACGAGCG (((..(((....)))))),45.2 °C,-25 kcal/mol
GGTCCAGGAAACTGAACC (((.(((....))).))),40 °C,-34.6 kcal/mol
GCGTATAAACGC ((((....)))),50.4 °C,-19.7 kcal/mol

Sequence,Tm [1],folding enthalpy [2]
GGTGTTGCGAAAGCAACC (((..(((....)))))),49.5 °C,-8.2 kcal/mol
GCCAATCGAAAGATGGGC (((.(((....))).))),55.1 °C,-39.5 kcal/mol
GGAGTGGCGAAAGCCTCC (((..(((....)))))),44 °C,-15 kcal/mol
GATCCGTCGGCGGATC ((((((....)))))),59 °C,-39.3 kcal/mol
GATCCACCAATGGATC ((((((....)))))),48.5 °C,-36.4 kcal/mol
GTGCGCGAAAGCGAGCAC ((((((....)))..))),57.7 °C,-25.5 kcal/mol
GATCCTGCGCAGGATC ((((((....)))))),59.3 °C,-53 kcal/mol
GGAAGGGGAAACCTTTCC ((((.((....)).)))),43.3 °C,-23.4 kcal/mol
GATCTGGTCACAGATC ((((((....)))))),62.1 °C,-40.3 kcal/mol
GATCGTGGATACGATC ((((((....)))))),60.7 °C,-51.4 kcal/mol
CGTCCGGAAACGGCACG ((((((....))).))),47.6 °C,-22.5 kcal/mol
GCGCACGAAAGTGGTCGC ((((((....)))..))),53.4 °C,-13.8 kcal/mol
GCGGCTTACCGC ((((....)))),61.2 °C,-26.1 kcal/mol
GATCCCCGAAGGGATC ((((((....)))))),57.1 °C,-15.6 kcal/mol
GAATGGGGAAACCCGTTC (((.(((....))).))),48.2 °C,-35.5 kcal/mol
TACTCGAAAGAGTA (((((....))))),47.1 °C,-18.1 kcal/mol
GCGTACCACGC ((((...)))),55.9 °C,-24.7 kcal/mol
GCGACGTTTCGC ((((....)))),47.8 °C,-17.9 kcal/mol
GGAGGTGGAAACACCTCC (((((((....))))))),68.6 °C,-40.8 kcal/mol
GTACGGGGAAACCCATAC (((.(((....))).))),35 °C,-21.9 kcal/mol
GATCAATCCCTTGATC ((((((....)))))),46.7 °C,-41.6 kcal/mol
